pIC50: −log10 of the molar value.
Key:
Assay type in all cases: functional, cell-based
MCF7 = test: Antiproliferative activity against human MCF7 cells after 3 days by MTT assay; conditions: MCF7, 72 h
Method in brief: (§1)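 Stock cells grown to confluence in DMEM with 10% inactivated FBS, penicillin, streptomycin and amphotericin B at 37 °C, 5% CO₂, then detached with trypsin-EDTA-glucose. About 10,000 cells per well were seeded; after 24 h, drug was added at five dose levels for 72 h. MTT was added for 3 h, formazan dissolved in propanol and read at 540 nm. IC50 was taken from dose-response curves, triplicate, mean ± SEM.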

HeLa = test: Antiproliferative activity against human HeLa cells after 3 days by MTT assay; conditions: 72 h; method in brief: as §1
A549 = test: Antiproliferative activity against human A549 cells after 3 days by MTT assay; conditions: A549, 72 h; method in brief: as §1

pIC50 (MCF7) | pIC50 (HeLa) | pIC50 (A549) | Structure (SMILES)
4.53 | 4.59 | 4.63 | O=C(Cn1c2ccccc2c(=O)c2ccccc21)Nc1ccccc1F
4.40 | 4.36 | 4.38 | O=C(Cn1c2ccccc2c(=O)c2ccccc21)Nc1ccccc1
4.52 | 4.54 | 4.48 | O=C(Cn1c2ccccc2c(=O)c2ccccc21)Nc1cccc(Cl)c1
4.51 | 4.49 | 4.46 | O=C(Cn1c2ccccc2c(=O)c2ccccc21)Nc1ccc(Cl)cc1
4.90 | 4.88 | 4.93 | O=C(Cn1c2ccccc2c(=O)c2ccccc21)Nc1ccccc1[N+](=O)[O-]
4.85 | 4.77 | 4.71 | O=C(Cn1c2ccccc2c(=O)c2ccccc21)Nc1ccc([N+](=O)[O-])cc1
4.70 | 4.66 | 4.70 | Cc1ccc(NC(=O)Cn2c3ccccc3c(=O)c3ccccc32)cc1
4.82 | 4.71 | 4.78 | COc1ccc(NC(=O)Cn2c3ccccc3c(=O)c3ccccc32)cc1
4.81 | 4.66 | 4.76 | O=C(Cn1c2ccccc2c(=O)c2ccccc21)Nc1ccc(O)cc1
4.58 | 4.63 | 4.69 | O=C(Cn1c2ccccc2c(=O)c2ccccc21)Nc1ccc(C(F)(F)F)cc1
4.45 | 4.46 | 4.42 | O=C(Cn1c2ccccc2c(=O)c2ccccc21)Nc1cccc(C(F)(F)F)c1
5.22 | 5.06 | 5.13 | O=C(Cn1c2ccccc2c(=O)c2ccccc21)Nc1ccccc1C(=O)O
5.15 | 4.97 | 5.06 | O=C(Cn1c2ccccc2c(=O)c2ccccc21)Nc1ccc(C(=O)O)cc1
4.56 | 4.58 | 4.61 | O=C(Cn1c2ccccc2c(=O)c2ccccc21)Nc1ccc(F)cc1
4.48 | 4.49 | 4.45 | O=C(Cn1c2ccccc2c(=O)c2ccccc21)Nc1ccc(Br)cc1

From ChEMBL document CHEMBL3259535, “Synthesis, cytotoxic study and docking based multidrug resistance modulator potential analysis of 2-(9-oxoacridin-10(9H)-yl)-N-phenyl acetamides” (Eur J Med Chem, 2014)
